Assay results collected from several papers.
Values after ≈ are worked out from the molar mass of the structure shown.

SMILES | tested on | test | system | setting | quantity | result
Cc1ccc(NC(=O)c2ccc(CN3CCN(C)CC3)cc2)cc1Nc1nccc(-c2cccnc2)n1 | HeLa | cell growth or viability, MTT |  | 1 µM, 48 h | inhibition | 11%
COc1ccc(-c2ccc(-c3ccc(C(=N)N)nc3)s2)cc1Cl | UACC-62 | cell growth or viability, SRB |  |  | GI50 | 1.76 µM
CCCCCCCCCCCCNC(=S)NCCCC[C@H](NS(C)(=O)=O)C(=O)N[C@@H](C)C(=O)N[C@@H](CCCNC(=N)N)C(N)=O | HeLa | cell growth or viability, MTT |  | 72 h | EC50 | 28.9 to 39.1 µM
COc1cc(-c2ccc(-c3ccc(C(=N)N)nc3)s2)cc(OC)c1OC | SK-MEL-2 | cell growth or viability, SRB |  |  | GI50 | 2.09 µM
Cc1ccc2nc(-c3ccccc3Cl)[nH]c2c1 | Enterococcus faecalis | microbial growth, broth dilution | ATCC29212 |  | MIC | 256 µg/mL (≈ 1050 µM)
Cc1nc2ccc(Cl)cn2c1C(=O)N1CCN(CCn2cc(-c3ccc(C(C)(C)C)cc3)nn2)CC1 | Leishmania major | parasite growth, resazurin |  | 72 h, promastigote | IC50 | 171 µM
Cn1nnc2c(C(N)=O)ncn2c1=O | BGC-823 | cell growth or viability |  |  | EC50 | > 1000 µM
Clc1ccc(-c2nc3ccccc3n2Cc2ccccc2)cc1Cl | Enterococcus faecalis | microbial growth, broth dilution | ATCC29212 |  | MIC | 128 µg/mL (≈ 362 µM)
CCCCCCCCCCCCNC(=O)NCCCC[C@H](NS(C)(=O)=O)C(=O)N[C@H](C)C(=O)N[C@@H](CCCNC(=N)N)C(N)=O | HeLa | cell growth or viability, MTT |  | 72 h | EC50 | 23.1 to 41.4 µM
Cc1ccn2c(C(=O)N3CCN(Cc4cn(-c5ccc(F)c(Cl)c5)nn4)CC3)c(C)nc2c1 | Leishmania major | parasite growth, resazurin |  | 72 h, promastigote | IC50 | 174 µM
